Test results published in ChEMBL document CHEMBL1152368, “Synthesis, structure-activity relationships, and biological profiles of a dihydrobenzoxathiin class of histamine H(3) receptor inverse agonists” (Bioorg Med Chem Lett, 2009).

Experiments:
[1] = target: Histamine H3 receptor (Rattus norvegicus, UniProt Q9QYN8); experiment: Displacement of [3H]R-alpha-methylhistamine from rat histamine H3 receptor by cell-based assay
How it was run: (§1)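 Radioligand binding with [³H]R-α-methylhistamine on membranes of CHO or HEK293 cells expressing human, rat or mouse H₃ receptor.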

[2] = target: Histamine H3 receptor (Mus musculus, UniProt P58406); experiment: Displacement of [3H]R-alpha-methylhistamine from mouse histamine H3 receptor by cell-based assay; how it was run: as §1
[3] = target: Histamine H1 receptor (Homo sapiens, UniProt P35367); experiment: Inhibition of human histamine H1 receptor
[4] = target: Histamine H2 receptor (Homo sapiens, UniProt P25021); experiment: Inhibition of human histamine H2 receptor
[5] = target: Histamine H4 receptor (Homo sapiens, UniProt Q9H3N8); experiment: Inhibition of human histamine H4 receptor

Chain of Histamine H3 receptor (Rattus norvegicus, UniProt Q9QYN8) (Q9QYN8 whole entry): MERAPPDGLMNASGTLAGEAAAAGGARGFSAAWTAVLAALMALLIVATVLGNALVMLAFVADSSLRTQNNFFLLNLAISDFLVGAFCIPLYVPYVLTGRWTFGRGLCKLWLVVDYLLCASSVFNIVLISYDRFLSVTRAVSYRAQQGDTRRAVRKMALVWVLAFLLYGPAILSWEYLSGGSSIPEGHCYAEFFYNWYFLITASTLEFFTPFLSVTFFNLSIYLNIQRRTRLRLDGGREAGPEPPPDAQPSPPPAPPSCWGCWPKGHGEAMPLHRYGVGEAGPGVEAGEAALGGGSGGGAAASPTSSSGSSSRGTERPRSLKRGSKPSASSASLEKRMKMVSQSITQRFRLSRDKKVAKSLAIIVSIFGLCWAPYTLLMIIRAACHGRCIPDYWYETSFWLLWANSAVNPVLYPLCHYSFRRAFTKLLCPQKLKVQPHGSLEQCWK
Chain of Histamine H2 receptor (P25021 whole entry): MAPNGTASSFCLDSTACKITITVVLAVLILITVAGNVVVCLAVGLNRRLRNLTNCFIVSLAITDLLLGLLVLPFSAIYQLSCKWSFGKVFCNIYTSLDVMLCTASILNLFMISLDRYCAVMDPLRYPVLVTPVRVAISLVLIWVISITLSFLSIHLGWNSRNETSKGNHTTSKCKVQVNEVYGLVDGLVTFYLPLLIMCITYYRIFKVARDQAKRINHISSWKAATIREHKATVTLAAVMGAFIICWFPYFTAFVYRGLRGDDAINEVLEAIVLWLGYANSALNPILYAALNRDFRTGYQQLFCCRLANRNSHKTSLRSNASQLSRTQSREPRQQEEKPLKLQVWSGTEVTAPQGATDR
Chain of Histamine H1 receptor (P35367 whole entry): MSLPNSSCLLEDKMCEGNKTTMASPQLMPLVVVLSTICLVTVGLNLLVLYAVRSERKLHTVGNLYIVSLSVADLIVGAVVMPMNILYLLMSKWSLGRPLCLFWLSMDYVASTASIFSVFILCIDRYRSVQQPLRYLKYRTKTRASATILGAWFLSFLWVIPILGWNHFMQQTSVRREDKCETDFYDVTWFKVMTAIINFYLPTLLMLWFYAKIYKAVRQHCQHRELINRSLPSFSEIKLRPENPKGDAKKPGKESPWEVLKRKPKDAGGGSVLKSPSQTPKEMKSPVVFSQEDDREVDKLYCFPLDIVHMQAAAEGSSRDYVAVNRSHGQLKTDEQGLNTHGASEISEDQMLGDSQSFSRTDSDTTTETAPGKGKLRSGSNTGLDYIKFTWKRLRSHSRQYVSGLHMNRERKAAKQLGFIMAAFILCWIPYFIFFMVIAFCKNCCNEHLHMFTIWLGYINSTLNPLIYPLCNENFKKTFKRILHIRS
Chain of Histamine H3 receptor (Mus musculus, UniProt P58406) (P58406 whole entry): as the sequence (Q9QYN8 whole entry) above, with T15A, A286T, A290G, R387H, I389V counted along it

- Ki [1]: 2.8 nM
- Ki [2]: 5.9 nM
- IC50 [3]: > 10 µM
- IC50 [4]: > 10 µM
- IC50 [5]: > 10 µM
Structure (SMILES): COc1cccc2c1O[C@@H](c1ccc(OCCCN3CCCC3)cc1)[C@H](C)S2(=O)=O
